Assay results from PMC9043999 (Cell Reports Medicine, 2022).

Experiments:
[1] = tested on: MLD-STZ-induced diabetes in male C57BL6 mice; experiment: MLD-STZ-induced diabetes, wild-type mice; assay type: in vivo, mouse
human islets [2] = experiment: RPPA phosphoproteins with Ingenuity Pathway Analysis; assay type: cell-based; settings: for annotations predicting pathway activation (Z score > 2) / pathways predicting inhibition (Z score < −2): 10^−8 M, 5 min, N = 3 male donors; for most represented biological function: 5 min stimulation (Fig S5)
Method in brief: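 Islets came from three male human donors and were cultured overnight at 37°C in phenol-red-free RPMI (11 mM glucose, 10% charcoal-stripped FBS). They were treated with test compounds at 10−8 M for 5 min, 30 min or 18 h, against untreated islets. Lysates were twofold serially diluted (5 dilutions), arrayed on slides and probed with 485 antibodies using tyramide amplification and DAB detection. Pathway changes were analysed with IPA Downstream Effects Analysis.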

human islets [3] = experiment: RPPA protein expression with gene ontology enrichment; assay type: cell-based; settings: for GO pathways with downregulated proteins / GO pathways with upregulated proteins: adjusted p value < 0.01
Method in brief: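 Islets from 3 male human donors, cultured overnight at 37°C in phenol-red-free RPMI (11 mM glucose, 10% charcoal-stripped FBS). […] Lysates serially diluted twofold (5 dilutions), arrayed on nitrocellulose, probed with 485 antibodies via tyramide amplification and DAB; expression normalized.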

GLP-1R = settings: target β cells; cited from earlier work
[4] = tested on: insulin-deficient diabetes induced by a single high dose of streptozotocin in male and female mice; settings: single high dose of STZ; cited from earlier work
ERE-GFP MIN6 cells = experiment: ERE-GFP reporter activation, flow cytometry; assay type: cell-based, mouse
Method in brief: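 MIN6 cells were stably transduced with a lentiviral 4×ERE-driven GFP reporter and selected with puromycin (2 μg/mL). They were kept in phenol-free DMEM with 10% charcoal-stripped FBS for 7 days before and during assays. Test compounds were given overnight at 10−8 M, or in time courses at 10 nM (1 min) or 100 nM (1, 15, 60, 120 min). Percent GFP-positive cells were scored by flow cytometry, gated on vehicle-treated cells.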

With glucagon-like peptide-1 [GLP-1] the “antidiabetic efficacy at dose ten times lower” value ([1]; mice, dose ten times lower (12 μg/kg)) was “not efficient in mice”, the “annotations predicting pathway activation (Z score > 2)” value (human islets [2]) was “related to cell viability and survival” and the “pathways predicting inhibition (Z score < −2)” value (human islets [2]) was “related to cell death, apoptosis, or necrosis”. The “most represented biological function” value (human islets [2]) was “Cell Death & Survival”, the “GO pathways with downregulated proteins” value (human islets [3]; 18 h) was “downregulated multiple proteins enriched in pathways involved in apoptosis, cytokine and oxidative stress-related inflammation, protein phosphorylation, Akt/PI3-kinase, and cell cycle” and the “GO pathways with upregulated proteins” value (human islets [3]; 18 h) was “upregulated few proteins enriched in pathways involved in response to cytokines and glycolysis”. The “clathrin-mediated endocytosis of GLP-1R” value (GLP-1R) was “promotes ligand-activated, clathrin-mediated endocytosis of GLP-1R”.
In the case of `C[C@]12CC[C@@H]3c4ccc(O)cc4CC[C@H]3[C@@H]1CC[C@@H]2O` [E2, 17β-Estradiol], the “index of β cell function (insulin/glucose)” value ([1]; male C57BL6 mice, 120 μg/kg/day, day 13, vs other treatments) is listed as “maintenance of the index of β cell function”, the hyperglycemia ([1]; male C57BL6 mice, 120 μg/kg/day, vs other treatments, n = 10) is listed as “decrease in hyperglycemia” and the “prevention of insulin-deficient diabetes” value [4] is listed as “prevents insulin-deficient diabetes”. The “level of phosphoproteins and related total proteins” value (human islets [2]; 5 and 30 min, vs GLP-1 or GLP1-E2) was “heightened level of phosphoproteins and related total proteins at 5 and 30 min”, the “annotations predicting pathway activation (Z score > 2)” value (human islets [2]) was “related to cell viability and survival” and the “pathways predicting inhibition (Z score < −2)” value (human islets [2]) was “related to cell death, apoptosis, or necrosis”. For the same compound, the “most represented biological function” value (human islets [2]) was “Cell Death & Survival”, the level of phosphoproteins (human islets [2]; 18 h, vs GLP-1 or GLP1-E2) was “decreased in phosphoproteins at 18 h” and the protein expression (human islets [3]; 5 and 30 min) was “heightened protein expression at 5 and 30 min”. For the same compound, the “GO pathways with downregulated proteins” value (human islets [3]; 18 h) was “downregulated multiple proteins enriched in pathways involved in apoptosis and inflammation, protein phosphorylation, transcription, and Akt/PI3-kinase”, the “GO pathways with upregulated proteins” value (human islets [3]; 18 h) was “upregulated few proteins enriched in pathways involved in proliferation and response to estrogen” and the protein expression (human islets [3]; 18 h, compared to GLP-1- and GLP1-E2-treated islets) was “decreased protein expression level at 18 h”. The “increase in percentage of ERE-activated MIN6 cells” value (ERE-GFP MIN6 cells; 24 h exposure (text; overnight in legend), 10^−8 M (Fig 2D, 2E)) was 4.7 fold, the “ERE activation with ER antagonist fulvestrant” value (ERE-GFP MIN6 cells; E2 after pretreatment with fulvestrant) was “reversed by pretreatment with the ER antagonist fulvestrant” and the “increase in percentage of ERE-activated MIN6 cells” value (ERE-GFP MIN6 cells; E2 alone 1 min, 10 nM (Fig 2F, 2G)) was 6.1 fold. The “time to reach the nucleus and activate EREs” value (ERE-GFP MIN6 cells; MIN6 cells) was no more than 1 min.
